An excerpt weighted towards active compounds, which were near 1.1% of everything screened.
hiPSC survival = enhancers of human iPSC single-cell survival. hiPSC single-cell survival, ATPlite luminescence; 100% = ROCK inhibitor wells, 0% = DMSO. survival enhancement, % at 20 µM. 0.044% of 360,000 active; in the data active means survival enhancement above about 18%;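 further: cells exposed to compounds for 16 hours before the ATP read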
FAS TE block = inhibitors of human fatty acid synthase thioesterase domain; P49327; recombinant FAS-TE, OMFH fluorogenic substrate, fluorescence endpoint; inhibition, % at 15 µM; 0.67% of 360,000 active;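 active means compounds whose normalised, plate-corrected inhibition of enzyme fluorescence in the single-dose primary screen is 50% or more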;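 further: 0% = DMSO with enzyme and 100% = substrate without enzyme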
ABCB6 inh 2 = human ABCB6 transporter inhibition | Q9NP58 | K562-ABCB6 porphyrin accumulation, flow cytometry, 1 h; hits give low values | 0.19% of 360,000 active | fluorescence ratio to DMSO, % at 10 µM | AID 602162;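 active means fluorescence ratio to DMSO below 75%, the collection mean minus 3 SD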;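 further: signal is porphyrin accumulated inside mitochondria; 100% equals median channel fluorescence of DMSO control wells; lower ratio means ABCB6 inhibition with less porphyrin fluorescence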
SENP1 inh = SENP1 (human) catalytic domain inhibition. Q9P0U3. recombinant SENP1 catalytic domain, CyPet-SUMO1-YPet FRET cleavage. inhibition, % at 10 µM. 0.21% of 360,000 active. AID 624204;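 active means inhibition at least 30% at 10 µM, raw YFP signal under a set limit, fluorescence ratio 0.5 to 1.5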;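 further: 0% = enzyme with DMSO and 100% = no enzyme wells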
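system = hSENP1 catalytic domain, recombinant | reagent = SFCypet-SUMO1-SFYpet substrate at 25 nM | doses = one dose per compound, 10 µM, 0.5% DMSO | incubation = enzyme reaction for 50 min at room temperature, dark | measured by = FRET, CFP and YFP emission | controls = no-enzyme low, enzyme-DMSO high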
FAS-TE inh conf = confirmation of human fatty acid synthase thioesterase inhibitors; shares compounds with FAS TE block; AID 624325; recombinant FAS-TE, OMFH fluorogenic substrate, fluorescence; inhibition, % at 15 µM; 45% of 2,300 active;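 active means compounds inhibiting the enzyme by at least 50% at 15 µM in any one of the replicates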;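 further: 0% = enzyme with DMSO only and 100% = wells lacking enzyme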
An asterisk follows results filed as active.

How did CCOc1ccc(-n2cc(C(=O)Nc3cccc(Cl)c3)c3cc(OC)c(OC)cc3c2=O)cc1 do in these assays?
hiPSC survival: -1; FAS TE block: 59*; ABCB6 inh 2: 95; SENP1 inh: 2; FAS-TE inh conf: 19

What do the screens show for `C[C@H]1CN([C@@H](C)CO)C(=O)c2cccc(NC(=O)Nc3ccc(C(F)(F)F)cc3)c2O[C@@H]1CN(C)S(=O)(=O)c1ccccc1`?
hiPSC survival: 0; FAS TE block: 36; ABCB6 inh 2: 88; SENP1 inh: -1

How did Nc1[nH]nc2c1NN(c1ccc(Cl)cc1Cl)N2 do in these assays?
hiPSC survival: -1; FAS TE block: -12; ABCB6 inh 2: 101; SENP1 inh: 1

What do the screens show for `CCc1nc2c(OCc3ccc(Cl)cc3Cl)cccn2c1N(C=O)Cc1ccc(OC)cc1`?
hiPSC survival: 3; FAS TE block: 78*; ABCB6 inh 2: 92; SENP1 inh: 0; FAS-TE inh conf: 62*

What do the screens show for `CCCCN(C(=O)c1cc2c(s1)CCC2)c1c(N)n(CCC)c(=O)[nH]c1=O`?
hiPSC survival: 2; FAS TE block: -7; ABCB6 inh 2: 101; SENP1 inh: -6

What do the screens show for `COCC(=O)Nc1ccc2c(c1)[C@@H]1C[C@H](CC(=O)OC)O[C@H](CO)[C@@H]1O2`?
hiPSC survival: 9; FAS TE block: -6; ABCB6 inh 2: 109; SENP1 inh: 0

How did Cc1ccccc1-c1nc2sc(C)c(C)c2c(=O)o1 do in these assays?
hiPSC survival: 0; FAS TE block: 53*; ABCB6 inh 2: 96; SENP1 inh: 2; FAS-TE inh conf: 39

Results for Cc1ccc(C2CC(=O)Nc3c2ccc2ccccc32)cc1[N+](=O)[O-] (stereo not drawn) ?
hiPSC survival: 0; FAS TE block: 28; ABCB6 inh 2: 102; SENP1 inh: 1

What do the screens show for `O=C(COC(=O)c1ccc(F)cc1F)Nc1cc(S(=O)(=O)N2CCOCC2)ccc1Cl`?
hiPSC survival: 0; FAS TE block: 5; ABCB6 inh 2: 100; SENP1 inh: 2

How did CCC1NC(=O)c2cc3ccccc3cc2-n2c1nc1ccc(F)cc1c2=O (stereo not drawn) do in these assays?
hiPSC survival: 3; FAS TE block: 0; ABCB6 inh 2: 95; SENP1 inh: 0

Results for CCCCCCCOC(=O)C1=C(C)Nc2ncnn2C1c1cccs1 (stereo not drawn) ?
hiPSC survival: -2; FAS TE block: 1; ABCB6 inh 2: 90; SENP1 inh: 1

Results for COc1ccc(NC(=O)/C(Cl)=C(/Cl)S(=O)Cc2ccc(Cl)cc2)cn1 (stereo not drawn) ?
hiPSC survival: -4; FAS TE block: 62*; ABCB6 inh 2: 37*; SENP1 inh: 1; FAS-TE inh conf: 68*

How did O=C(NCCCCc1ccccc1)c1cc([N+](=O)[O-])cc([N+](=O)[O-])c1 do in these assays?
hiPSC survival: 0; FAS TE block: 52*; ABCB6 inh 2: 101; SENP1 inh: 2; FAS-TE inh conf: 53*

What do the screens show for `N/C(=N\OC(=O)CC1CCCCC1)c1cccc([N+](=O)[O-])c1`?
hiPSC survival: -3; FAS TE block: 62*; ABCB6 inh 2: 105; SENP1 inh: 1; FAS-TE inh conf: 68*

Results for O=C1OCCN1C(=O)[C@H]1[C@H](c2ccc(Cl)cc2)C(c2cccc(Cl)c2)=NN1c1ccccc1 ?
hiPSC survival: -2; FAS TE block: 94*; ABCB6 inh 2: 87; SENP1 inh: -30; FAS-TE inh conf: 7

How did N#CC(CCc1ccccc1[N+](=O)[O-])(CCc1ccccc1[N+](=O)[O-])C(N)=O do in these assays?
hiPSC survival: 1; FAS TE block: 52*; ABCB6 inh 2: 94; SENP1 inh: 1; FAS-TE inh conf: 47*
